CHRM5 PAM: CHRM5 positive allosteric modulation. AID 624038. CHO-K1 hM5, Fluo-8 calcium, ACh EC20 PAM; 0% = ACh EC20, 100% = ACh EC100. P08912. activation, % at 3 µM. 360,000 tested, 0.3% active;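 active means activation above the run cutoff, the mean activation of all test compounds plus 3 SD, cut at about 18% in these data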
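Test system: CHO-K1 hM5 cells / Doses: single-point, 3 µM nominal / Times: Post-acetylcholine fluorescence recording 140 s / Technique: Fluo-8 calcium fluorescence / Measure: Max/basal fluorescence ratio as % of EC20–EC100 ACh window / Benchmarks: low control EC20 acetylcholine (0%), high control EC100 acetylcholine (100%) / Replicates: one well per compound, no replicates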
CHRM4 antagonist: CHRM4 antagonism in calcium assay; CHO-hM4 cells, ACh EC80, Fluo-8 calcium fluorescence; inhibition, % at 3 µM; 360,000 tested, 0.73% active; AID 624125;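 active means inhibition above its plate's cutoff, the mean inhibition of sample wells plus 3 SD, cut at about 27% in these data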;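 further: 0% = acetylcholine EC80 with DMSO and 100% = DMSO without agonist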
Target sequence (P08173 whole entry, looked up): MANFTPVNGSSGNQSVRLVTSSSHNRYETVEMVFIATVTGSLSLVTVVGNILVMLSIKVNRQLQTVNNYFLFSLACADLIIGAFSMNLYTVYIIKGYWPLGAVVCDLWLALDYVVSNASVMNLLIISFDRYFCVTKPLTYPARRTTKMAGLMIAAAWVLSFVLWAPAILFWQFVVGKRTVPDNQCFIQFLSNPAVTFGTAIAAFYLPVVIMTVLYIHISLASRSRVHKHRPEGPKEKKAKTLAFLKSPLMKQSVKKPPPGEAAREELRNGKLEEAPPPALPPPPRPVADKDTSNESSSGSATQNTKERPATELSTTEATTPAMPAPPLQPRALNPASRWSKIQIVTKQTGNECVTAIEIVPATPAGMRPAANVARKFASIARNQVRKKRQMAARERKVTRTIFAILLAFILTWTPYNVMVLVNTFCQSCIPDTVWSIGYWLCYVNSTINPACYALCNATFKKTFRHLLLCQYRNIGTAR
CHRM5 agonist: agonists of human muscarinic M5 receptor (CHRM5); P08912; CHO-K1 hM5 cells, Fluo-8 calcium fluorescence; 0% DMSO wells, 100% maximal acetylcholine response; activation, % at 3 µM; 360,000 tested, 0.19% active;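 active means activation above the run's mean over test compounds plus 3 SD, cut at about 23% in these data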;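 further: signal is peak over basal fluorescence ratio across the kinetic read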
M5 antag: antagonists of human muscarinic M5 receptor (CHRM5); 360,000 tested, 0.59% active; AID 624040; P08912; inhibition, % at 3 µM; CHO-hM5 cells, Fluo-8 calcium fluorescence, ACh EC80;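 active means inhibition above a per-plate cutoff, the mean of that plate's test compounds plus 3 SD, cut at about 27% in these data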;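 further: 0% = acetylcholine EC80 with DMSO and 100% = DMSO without agonist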
CHRM4 PAM: CHRM4 positive allosteric modulation | AID 624126 | 360,000 tested, 0.4% active | activation, % at 3 µM | CHO-K1 hM4/Gqi5, Fluo-8 calcium fluorescence, ACh EC20; 0% = ACh EC20, 100% = maximal ACh;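 active means activation above its plate's cutoff, the mean activation of sample wells plus 3 SD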
CHRM4 agonist: agonists of human muscarinic M4 receptor (CHRM4); activation, % at 3 µM; P08173; AID 624127; 360,000 tested, 0.14% active; CHO-K1 hM4/Gqi5, Fluo-8 calcium fluorescence; vehicle 0%, full acetylcholine response 100%;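 active means activation above the run mean over all test wells plus 3 SD, cut at about 32% in these data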;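 further: peak over basal fluorescence ratio per well then scaled between controls; 0% = DMSO wells and 100% = acetylcholine at EC100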
Starred values were filed as active, the others as inactive. The list is not random: actives were taken first. Their share in the collection is about 1.8%.

SMILES | CHRM5 PAM | CHRM4 antagonist | CHRM5 agonist | M5 antag | CHRM4 PAM | CHRM4 agonist
O=S(=O)(c1ccc(NCCOc2ccccc2)nc1)N1CCCC1 | -9 | 10 | 0 | 9 | -1 | 2
Cc1ccc(SCC(=O)Nc2ccc(S(=O)(=O)Nc3ncccn3)cc2)cc1 | -3 | 5 | -6 | 13 | -3 | 1
COCCCNC(=O)c1cn(Cc2c(F)cccc2Cl)nn1 | 30* | 2 | 0 | -14 | 4 | 0
CCC(C(=O)Nc1cc(Cl)ccc1OC)c1ccccc1 (centres undefined) | 19* | -5 | -4 | -11 | 13 | -2
CCOc1ccc(Br)cc1/C(C)=N\NC1=NCCN1 | -15 | 21 | 8 | 32* | -12 | 6
O=c1cc(-c2ccccc2)oc2cc(O)ccc12 | 6 | -6 | 1 | 2 | 1 | 2
O=C(Nc1cccnc1)C1Cc2c(-c3cccc(F)c3)ccnc2O1 (centres undefined) | 3 | -6 | 1 | 0 | -1 | 6
COc1ccccc1CNC(=O)C(Cc1ccccc1)NC(=O)c1ccccc1 (centres undefined) | -10 | 1 | -1 | 10 | -4 | 12
COCCNc1nc(Nc2ccc(F)cc2)c2sccc2n1 | -7 | -2 | 3 | 13 | -4 | 9
COc1ccc(/C=N/N=C2/NC(=O)C(CC(=O)O)S2)cc1OS(=O)(=O)c1ccccc1 (centres undefined) | -4 | -2 | 2 | 7 | -1 | -1
O=C(CC1(O)CCCCC1)OC1CCCC1 | -1 | 1 | 1 | 7 | 2 | 0
Cc1nn(CC(=O)N2CCN(c3ccccc3)CC2)c(C)c1[N+](=O)[O-] | 1 | 37* | -3 | 7 | -25 | 2
COc1ccccc1NC(=O)CCNC(=O)C1CCN(S(=O)(=O)c2ccccc2)CC1 | -1 | -21 | 0 | -2 | 0 | 5
O=C(C1CCCCC1)N1CCC2CC1c1cc(N3CCCCC3)ccc12 (centres undefined) | -7 | 37* | -2 | 11 | -13 | 3
O=C(CN1CCN(Cc2ccc3c(c2)OCO3)CC1)Nc1ccc2[nH]c(=O)[nH]c2c1 | 2 | -3 | 4 | 8 | 16* | 0
Cn1c(N)c(C(=O)NCc2ccccc2)sc1=S | 0 | -2 | -2 | 9 | 36* | 2
COc1ccc(NC(=O)N2CCN(c3nc(-c4cccc(OC)c4)cs3)CC2)cc1 | -17 | 12 | 2 | 17 | -5 | 16
O=C(N[C@H]1CC[C@H](CCNC(=O)C2CC2)O[C@@H]1CO)c1ccccn1 | 5 | -3 | 1 | -1 | 14 | 0
Fc1ccc(CNc2nc3ccccc3n3cnnc23)cc1 | 1 | -12 | 1 | -2 | 6 | 2
CCOC(=O)C1CCN(S(=O)(=O)c2cn(C)c(=O)n(C)c2=O)CC1 | -11 | 32* | -1 | 10 | -13 | 1
CCC(C)[C@H](NC(=O)NCc1ccc(S(N)(=O)=O)cc1)C(=O)O (some centres undefined) | 10 | 1 | 3 | -3 | 3 | 0
Cc1ccc(S(=O)(=O)N2CCC(c3nc4c(nnn4Cc4ccccc4)c(=O)[nH]3)CC2)cc1 | -2 | 75* | -2 | 5 | -20 | -1
O=C(Cc1cccc(NC(=O)C2CCN(C(=O)c3ccccc3)CC2)c1)Nc1cccc(C(=O)N2CCCC2)c1 | 6 | 11 | 0 | 2 | 5 | -2
CCC(C)[C@H](NC(=O)N1CC(=O)Nc2ccccc21)C(=O)N1CCC[C@@H]1C(=O)O (some centres undefined) | -3 | -14 | 1 | 5 | -1 | 0
COc1ccc(C(O)(CCc2ccccc2)CCN2CCCCC2)cc1 (centres undefined) | -15 | 1 | -11 | 16 | -14 | 2
SMILES | CHRM5 PAM | CHRM4 antagonist | CHRM5 agonist | M5 antag | CHRM4 PAM | CHRM4 agonist
COc1ccc(CCN2CC(C(=O)NCCCc3ccncc3)CCC2=O)cc1 (centres undefined) | -3 | -18 | 0 | 0 | 3 | 1
Cc1nc2ccccn2c1C(=O)NNS(=O)(=O)c1ccc(C(C)(C)C)cc1 | -17 | 9 | 6 | 28* | -1 | 13
CSc1ccccc1NC(=O)CCc1ccccc1 | 7 | -11 | -7 | 6 | 22* | 0
O=C(C1=C(O)C(=O)N(CCN2CCOCC2)C1c1cccc(O)c1)c1cc2ccccc2o1 (centres undefined) | -1 | -3 | -3 | 3 | 19* | 2
CCOc1ccc(NC(=O)CN(C)C(=O)c2cccnc2Sc2ccc(C)c(C)c2)cc1OCC | 22* | -7 | 2 | -2 | 4 | 5
OCCC1CN(Cc2c(F)cccc2Cl)CCN1C1CCCC1 (centres undefined) | 3 | 26* | -15 | 9 | -21 | 1
COc1cc([N+](=O)[O-])ccc1NC(=O)N1CCCCCC1 | -1 | 3 | -5 | 4 | -3 | 0
CCN1CCC2(CC1)N=C(c1ccc(F)cc1)C(=S)N2C(=O)c1ccc(C(C)(C)C)cc1 | -19 | 18 | -8 | 76* | -10 | 2
COC(=O)CCCCC1SCC2NC(=O)NC21 (centres undefined) | 23* | -8 | -2 | -2 | 5 | 1
O=C(Nc1ccc(F)c(Cl)c1)c1cc(C2CCCCN2C(=O)c2ccccc2)on1 (centres undefined) | -3 | -4 | -1 | 2 | -4 | 9
Cc1nn(-c2ccccc2)c(C)c1C(=O)OCC(=O)Nc1ccccc1C(F)(F)F | -5 | -2 | -3 | -3 | 23* | -3
Cc1c(C(=O)NCCC2=CCCCC2)sc2ncnc(N3CCCCC3C)c12 (centres undefined) | 0 | 5 | -7 | -17 | -5 | 0
COc1cc(OC)cc(OC2(C)CCN(Cc3ccc(OC(C)C)cc3)C2)c1 (centres undefined) | -15 | 53* | 0 | 11 | -10 | 2
O=Cc1ccccc1OCCOc1ccccc1C=O | -21 | 27* | -5 | 21 | -11 | 1
Cc1ccc(-c2nc3c4ccccc4ccn3c2Cc2ccccc2)cc1 | -1 | -11 | -2 | -6 | 8 | -1
COc1ccc(-c2ccc(C(=O)Nc3cccc(F)c3)c3occc23)c(C)c1 | -6 | 5 | -2 | 1 | -3 | 0
COc1ccc(CC2(CO)CCN(C(C)Cc3ccc(Cl)cc3)CC2)cc1 (centres undefined) | -2 | 13 | -3 | 3 | -20 | 5
Cc1cc(S(=O)(=O)Nc2ccc(C(=O)NCC(C)(C)N3CCOCC3)cc2)ccc1F | 4 | 7 | -4 | 4 | -2 | 1
Cc1ccc(NC(=O)C[n+]2ccn(C3=C([O-])c4ccccc4C3=O)c2)cc1 | -17 | 8 | -2 | 29* | -7 | 15
